Measured values: ChEMBL document CHEMBL4364291, “Benzylideneacetone Derivatives Inhibit Osteoclastogenesis and Activate Osteoblastogenesis Independently Based on Specific Structure-Activity Relationship” (J Med Chem, 2019)
Active and inactive are the calls of the source. No cut-off for these calls is given here.

How the values were obtained:
MC3T3-E1 [1] = assay: Osteo-blastogenic activity in mouse MC3T3-E1 cells assessed as stimulation of ALP activity at 50 uM supplemented with fresh medium every 3 to 4 days and measured after 14 days relative to control; assay type: functional
In short: (§1)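 MC3T3-E1 subclone 4 osteoblastic cells were grown in α-MEM at 37 °C under 5% CO2 with compound present during differentiation. ALP activity was read 14 d after induction and expressed as % of untreated cells. Values are mean ± SD of three independent experiments.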

[2] = Inhibition of M-CSF/RANKL-induced osteoclast differentiation in C57BL/6 mouse bone marrow macrophage assessed as reduction in multinucleated TRAP+ cells incubated for 6 days with fresh media replacement on day 3 and measured on day 6 by TRAP staining-based microscopic analysis; assay type: functional, cell-based; conditions: C57BL/6, BMDM
In short: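 BMM came from femur and tibia marrow of 5–8-week-old male C57BL/6 mice and were purified over lymphocyte separation medium. Cells, 1 × 10^5 per well, were grown in α-MEM/10% FBS with M-CSF (60 ng/mL) and RANKL (150 ng/mL) for 6 d, medium changed day 3. Compound range was 0.01−100 μM. TRAP+ multinucleated cells were counted on day 6.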

MC3T3-E1 [3] = assay: Osteo-blastogenic activity in mouse MC3T3-E1 cells assessed as stimulation of ALP activity at 10 uM supplemented with fresh medium every 3 to 4 days and measured after 14 days relative to control; assay type: functional; in short: as §1
MC3T3-E1 [4] = assay: Osteo-blastogenic activity in mouse MC3T3-E1 cells assessed as stimulation of ALP activity at 1 uM supplemented with fresh medium every 3 to 4 days and measured after 14 days relative to control; assay type: functional; in short: as §1
Mus musculus [5] = assay: Antiosteoporotic activity in ddY mouse model of OVX-induced osteoporosis assessed as increase in femur bone mineral density at 10 mg/kg, po administered once daily via gavage for 4 weeks by microcomputed tomographic analysis; assay type: functional, organism-based
In short: (§2)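 Female ddY mice were ovariectomized. Oral gavage began 1 week after surgery and ran once daily for 28 d. Vehicle was 300 μL PBS containing 0.5% (v/v) DMSO, also given to sham and OVX controls. Mice were then euthanized and femur and tibia fixed for CT imaging. Values are mean ± SD of four mice.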

Mus musculus [6] = assay: Antiosteoporotic activity in ddY mouse model of OVX-induced osteoporosis assessed as increase in trabecular thickness in femur bone at 10 mg/kg, po administered once daily via gavage for 4 weeks by microcomputed tomographic analysis; assay type: functional, organism-based; in short: as §2
Mus musculus [7] = assay: Antiosteoporotic activity in ddY mouse model of OVX-induced osteoporosis assessed as increase in new bone volume in femur bone at 10 mg/kg, po administered once daily via gavage for 4 weeks by microcomputed tomographic analysis; assay type: functional, organism-based; in short: as §2
Mus musculus [8] = assay: Antiosteoporotic activity in ddY mouse model of OVX-induced osteoporosis assessed as increase in ratio of bone volume/trabecular volume in femur bone at 10 mg/kg, po administered once daily via gavage for 4 weeks by microcomputed tomographic analysis; assay type: functional, organism-based; in short: as §2
[9] = target: Isopentenyl-diphosphate Delta-isomerase 1 (Rattus norvegicus, UniProt O35760); assay: Inhibition of isopentenyl diphosphate isomerase in Sprague-Dawley rat liver S100 fraction preincubated for 10 min followed by MVA addition by HPLC analysis
Chain of Isopentenyl-diphosphate Delta-isomerase 1 (O35760 whole entry): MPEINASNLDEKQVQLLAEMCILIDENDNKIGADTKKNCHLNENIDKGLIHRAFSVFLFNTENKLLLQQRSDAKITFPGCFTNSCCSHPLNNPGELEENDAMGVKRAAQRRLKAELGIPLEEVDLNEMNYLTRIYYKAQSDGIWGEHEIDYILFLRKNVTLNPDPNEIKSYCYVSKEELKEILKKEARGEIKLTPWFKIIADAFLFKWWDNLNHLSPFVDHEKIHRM

Mus musculus [10] = assay: Antiosteoporotic activity in ddY mouse model of OVX-induced osteoporosis assessed as increase in trabecular number in femur bone at 10 mg/kg, po administered once daily via gavage for 4 weeks by microcomputed tomographic analysis; assay type: functional, organism-based; in short: as §2
Mus musculus [11] = assay: Antiosteoporotic activity in ddY mouse model of OVX-induced osteoporosis assessed as reduction in trabecular separation in femur bone at 10 mg/kg, po administered once daily via gavage for 4 weeks by microcomputed tomographic analysis; assay type: functional, organism-based; in short: as §2
Mus musculus [12] = assay: Antiosteoporotic activity in ddY mouse model of OVX-induced osteoporosis assessed as increase in cross-sectional thickness in femur bone at 10 mg/kg, po administered once daily via gavage for 4 weeks by microcomputed tomographic analysis; assay type: functional, organism-based; in short: as §2
HCT-116 = assay: Antiproliferative activity against human HCT116 cells after 24 hrs by MTT assay; assay type: functional; conditions: HCT-116, 24 h, read-out: LD50 (the source's name)
In short: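 Cells were maintained in DMEM at 37 °C under 5% CO2. Growth and survival were estimated by MTT assay, and the value is reported as LD50.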

BMDM [13] = assay: Suppression of NFATc1 expression in M-CSF induced C57BL/6 mouse bone marrow macrophages at 10 uM measured over 5 days by Western blot analysis; assay type: functional, cell-based
In short: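 C57BL/6 BMM were kept proliferating with M-CSF in the absence of RANKL and treated with compound (0.5 or 10 μM). NFATc1 expression was followed over the culture period by Western blot.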

[14] = Cytotoxicity against mouse RAW264.7 cells after 24 hrs by MTT assay; assay type: cell-based; conditions: read-out: LD50
In short: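 RAW264.7 macrophages (preosteoclast line) were kept in DMEM at 37 °C under 5% CO2 and tested without RANKL. MTT read-out of growth and survival, expressed as LD50.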

BMDM [15] = assay: Effect on NFkappaB expression in M-CSF induced C57BL/6 mouse bone marrow macrophages at 10 uM measured over 5 days by Western blot analysis; assay type: functional, cell-based
In short: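 C57BL/6 BMM were proliferated with M-CSF alone without RANKL and treated at 0.5 or 10 μM. NF-κB expression was followed over time by Western blot.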

BMDM [16] = assay: Inhibition of RANKL-induced osteoclastogenesis in C57BL/6 mouse bone marrow macrophages assessed as reduction in NFATc1 expression at 10 uM measured over 5 days by Western blot analysis; assay type: functional, cell-based
In short: (§3)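 C57BL/6 BMM were grown with M-CSF plus RANKL over the course of osteoclastogenesis, treated at 0.5 or 10 μM. NF-κB and NFATc1 were followed by Western blot. The negative control was M-CSF only.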

[17] = Toxicity in ddY mouse model of OVX-induced osteoporosis assessed as increase in body weight at 10 mg/kg, po administered once daily via gavage for 4 weeks measured 5 weeks post OVX-challenge; assay type: organism-based; conditions: in vivo, 840 h
In short: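 Dosing of ddY mice began one week after ovariectomy: compound in 300 μL of 0.5% (v/v) DMSO-containing PBS by gavage once daily for 28 d. OVX and sham controls received vehicle. Body weight was compared with sham control 5 weeks after OVX.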

BMDM [18] = assay: Inhibition of RANKL-induced osteoclastogenesis in C57BL/6 mouse bone marrow macrophages assessed as increase in NFkappaB expression at 10 uM measured over 5 days by Western blot analysis; assay type: functional, cell-based; in short: as §3

| SMILES | Activity (MC3T3-E1 [1]) | IC50 [2] | Activity (MC3T3-E1 [3]) | also measured |
| --- | --- | --- | --- | --- |
| O=C(O)Cc1ccc(O)c(O)c1 [3,4-DIHYDROXYPHENYLACETIC ACID] | 170% | 75 µM | 120% |  |
| O=C(/C=C/c1ccc(O)c(O)c1)O[C@@H]1C[C@@](O)(C(=O)O)C[C@@H](O)[C@@H]1O | 170% | 48 µM | 120% |  |
| CC(=O)/C=C/c1ccc(C)c(O)c1 | 130% | 5.9 µM | 100% |  |
| CC[C@H](C)[C@H](NC(=O)[C@H](CCC(=O)O)NC(=O)[C@H](CO)NC(=O)[C@@H](NC(=O)[C@@H](N)CO)C(C)C)C(=O)N[C@@H](CCC(N)=O)C(=O)N[C@@H](CC(C)C)C(=O)N[C@@H](CCSC)C(=O)N[C@@H](Cc1cnc[nH]1)C(=O)N[C@@H](CC(N)=O)C(=O)N[C@@H](CC(C)C)C(=O)NCC(=O)N[C@@H](CCCCN)C(=O)N[C@@H](Cc1cnc[nH]1)C(=O)N[C@@H](CC(C)C)C(=O)N[C@@H](CC(N)=O)C(=O)N[C@@H](CO)C(=O)N[C@@H](CCSC)C(=O)N[C@@H](CCC(=O)O)C(=O)N[C@@H](CCCNC(=N)N)C(=O)N[C@H](C(=O)N[C@@H](CCC(=O)O)C(=O)N[C@@H](Cc1c[nH]c2ccccc12)C(=O)N[C@@H](CC(C)C)C(=O)N[C@@H](CCCNC(=N)N)C(=O)N[C@@H](CCCCN)C(=O)N[C@@H](CCCCN)C(=O)N[C@@H](CC(C)C)C(=O)N[C@@H](CCC(N)=O)C(=O)N[C@@H](CC(=O)O)C(=O)N[C@H](C(=O)N[C@@H](Cc1cnc[nH]1)C(=O)N[C@@H](CC(N)=O)C(=O)N[C@@H](Cc1ccccc1)C(=O)O)C(C)C)C(C)C [TERIPARATIDE] |  |  |  | Activity (MC3T3-E1 [4]): 140% |
| O=C(/C=C/c1ccc(O)c(O)c1)O[C@@H]1C[C@](O)(C(=O)O)C[C@@H](O)[C@H]1O [CHLOROGENIC ACID] | 150% | 86 µM | 110% |  |
| C=CCOc1ccc(/C=C/C(C)=O)cc1O | 140% | 18 µM | 120% |  |
| COC(=O)Cc1ccc(O)c(O)c1 | 130% | 80 µM | 100% |  |
| COC(=O)c1ccc(O)c(O)c1 [METHYL PROTOCATECHUATE] | 100% | 78 µM | 110% |  |
| CC(=O)/C=C/c1ccc(OCc2ccccc2)c(O)c1 | 140% | 19 µM | 130% |  |
| CC(=O)/C=C/c1ccc(O)cc1 | 150% | 32 µM | 110% |  |
| O=C(O)/C=C/c1ccc(O)c(O)c1 [CAFFEIC ACID] | 130% | 41 µM | 120% |  |
| O=C(O)/C=C/c1ccccc1 [CINNAMIC ACID] | 110% | > 100 µM | 100% |  |
| CC(=O)/C=C/c1ccc(O)c(F)c1 | 100% | 8.3 µM | 100% |  |
| O=Cc1ccc(O)c(O)c1 [PROTOCATECHUALDEHYDE] | 140% | 15 µM | 110% |  |
| O=C(O)c1ccc(O)c(O)c1 [PROTOCATECHUIC ACID] | 140% | 89 µM | 100% |  |
| CC(=O)/C=C/c1ccc(OC(C)C)c(O)c1 | 94% | 24 µM | 100% |  |
| O=C(O)Cc1ccccc1 [PHENYLACETIC ACID] | 110% | > 100 µM | 120% |  |
| NCCCC(O)(P(=O)(O)O)P(=O)(O)O [ALENDRONATE SODIUM] |  | 3.7 µM |  | Activity (Mus musculus [5]): Active; Activity (Mus musculus [6]): inactive; Activity (Mus musculus [7]): Active; Activity (Mus musculus [8]): Active; IC50 [9]: 1.7 µM; Activity (Mus musculus [10]): Active; Activity (Mus musculus [11]): Active; Activity (Mus musculus [12]): Active |
| CC(=O)/C=C/c1ccc(F)c(O)c1 | 100% | 15 µM | 100% |  |
| COc1cc(/C=C/C(C)=O)ccc1O [DEHYDROZINGERONE] | 600% | 7.5 µM | 110% | Activity (Mus musculus [5]): Active; Activity (Mus musculus [6]): Active; CC50 (HCT-116): 310 µM; Activity (BMDM [13]): Active; CC50 at 24 h [14]: > 5000 µM; Activity (BMDM [15]): inactive; Activity (Mus musculus [7]): Active; Activity (Mus musculus [8]): Active; inhibition (BMDM [16]): Active; Activity [17]: Toxic; Activity (Mus musculus [10]): Active; Activity (Mus musculus [11]): Active; inhibition (BMDM [18]): Active; Activity (Mus musculus [12]): Active |
| Cc1ccc(/C=C/C(N)=O)cc1O | 120% | 15 µM | 110% |  |
| NC(=O)/C=C/c1ccc(F)c(O)c1 | 120% | 25 µM | 110% |  |
